# Laboratory results from the M2OR odorant receptor database.
# Changes are numbered by the printed parent chain.
# Legend:
# Details in all cases: stereoisomer not certain
# [1] = target: T1, OR2A12 (Homo sapiens) (UniProt Q8NGT7)
# T1 sequence (whole entry): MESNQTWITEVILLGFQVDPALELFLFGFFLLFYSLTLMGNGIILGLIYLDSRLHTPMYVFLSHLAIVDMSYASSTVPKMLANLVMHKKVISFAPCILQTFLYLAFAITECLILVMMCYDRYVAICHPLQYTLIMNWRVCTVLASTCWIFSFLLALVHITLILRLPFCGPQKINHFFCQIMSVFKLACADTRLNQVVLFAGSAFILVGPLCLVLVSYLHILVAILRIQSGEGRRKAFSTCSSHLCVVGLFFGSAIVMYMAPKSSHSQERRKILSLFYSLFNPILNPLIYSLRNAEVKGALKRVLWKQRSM
# In short: (§1)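 Whether a receptor–molecule pair is responsive (active) rests on the original authors' judgment that its measured signal was statistically different from baseline. Pairs without that judgment are non-responsive (inactive). Sources used varied assay methods, commonly transient luciferase assays in mammalian cell lines.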
# [2] = target: T2, OR2A14 (Homo sapiens) (UniProt Q96R47)
# T2 sequence (whole entry): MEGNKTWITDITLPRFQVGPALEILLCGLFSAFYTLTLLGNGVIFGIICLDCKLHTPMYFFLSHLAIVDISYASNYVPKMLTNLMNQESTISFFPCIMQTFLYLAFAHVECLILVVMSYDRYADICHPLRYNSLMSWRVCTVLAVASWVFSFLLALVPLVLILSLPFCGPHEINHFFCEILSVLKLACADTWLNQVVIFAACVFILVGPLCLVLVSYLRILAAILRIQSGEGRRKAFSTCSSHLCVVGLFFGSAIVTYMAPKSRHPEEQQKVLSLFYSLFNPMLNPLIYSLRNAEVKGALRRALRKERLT
# In short: as §1
# [3] = target: T3, OR2A2 (Homo sapiens) (UniProt Q6IF42)
# T3 sequence (whole entry): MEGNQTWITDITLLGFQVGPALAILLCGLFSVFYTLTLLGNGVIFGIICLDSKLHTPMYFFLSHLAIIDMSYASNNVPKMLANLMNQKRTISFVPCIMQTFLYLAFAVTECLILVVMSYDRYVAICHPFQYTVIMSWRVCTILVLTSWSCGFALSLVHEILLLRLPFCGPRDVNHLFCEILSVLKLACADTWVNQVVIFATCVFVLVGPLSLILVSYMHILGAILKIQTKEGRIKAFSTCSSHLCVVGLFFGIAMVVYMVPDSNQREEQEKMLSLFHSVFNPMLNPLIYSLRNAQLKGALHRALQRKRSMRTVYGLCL
# In short: as §1
# [4] = target: T4, OR2A25 (Homo sapiens) (UniProt A4D2G3)
# T4 sequence (whole entry): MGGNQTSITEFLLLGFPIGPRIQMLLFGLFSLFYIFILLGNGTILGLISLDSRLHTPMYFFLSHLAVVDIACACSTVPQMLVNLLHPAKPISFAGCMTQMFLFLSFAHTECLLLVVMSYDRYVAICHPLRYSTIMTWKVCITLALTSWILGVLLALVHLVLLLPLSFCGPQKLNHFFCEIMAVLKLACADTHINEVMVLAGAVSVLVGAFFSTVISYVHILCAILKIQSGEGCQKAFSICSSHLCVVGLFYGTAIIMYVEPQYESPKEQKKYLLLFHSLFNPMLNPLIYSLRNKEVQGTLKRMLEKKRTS
# In short: as §1
# [5] = target: T5, OR2A4 (Homo sapiens) (UniProt O95047)
# T5 sequence (whole entry): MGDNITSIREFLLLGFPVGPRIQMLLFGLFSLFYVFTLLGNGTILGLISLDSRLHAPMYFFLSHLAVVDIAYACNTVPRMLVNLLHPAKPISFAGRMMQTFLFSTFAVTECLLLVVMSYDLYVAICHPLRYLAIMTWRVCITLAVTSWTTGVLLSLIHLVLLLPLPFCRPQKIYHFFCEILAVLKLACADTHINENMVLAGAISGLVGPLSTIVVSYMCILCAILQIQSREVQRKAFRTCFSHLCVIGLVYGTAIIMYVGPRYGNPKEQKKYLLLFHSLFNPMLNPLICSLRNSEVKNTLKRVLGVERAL
# In short: as §1
# [6] = target: T6, OR2A5 (Homo sapiens) (UniProt Q96R48)
# T6 sequence (whole entry): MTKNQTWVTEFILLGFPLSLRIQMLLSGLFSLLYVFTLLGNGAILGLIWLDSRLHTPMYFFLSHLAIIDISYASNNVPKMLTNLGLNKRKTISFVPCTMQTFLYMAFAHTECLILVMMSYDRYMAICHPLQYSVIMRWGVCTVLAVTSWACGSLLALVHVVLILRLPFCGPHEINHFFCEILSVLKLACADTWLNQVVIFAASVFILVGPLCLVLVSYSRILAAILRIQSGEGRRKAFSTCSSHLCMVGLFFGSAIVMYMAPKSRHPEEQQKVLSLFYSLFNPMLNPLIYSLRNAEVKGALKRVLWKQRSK
# In short: as §1
# [7] = target: T7, OR2A7 (Homo sapiens) (UniProt Q96R45)
# T7 sequence (whole entry): T5 sequence (whole entry) with R9T, R238C, V250F
# In short: as §1
# [8] = target: T8, OR2AE1 (Homo sapiens) (UniProt Q8NHA4)
# T8 sequence (whole entry): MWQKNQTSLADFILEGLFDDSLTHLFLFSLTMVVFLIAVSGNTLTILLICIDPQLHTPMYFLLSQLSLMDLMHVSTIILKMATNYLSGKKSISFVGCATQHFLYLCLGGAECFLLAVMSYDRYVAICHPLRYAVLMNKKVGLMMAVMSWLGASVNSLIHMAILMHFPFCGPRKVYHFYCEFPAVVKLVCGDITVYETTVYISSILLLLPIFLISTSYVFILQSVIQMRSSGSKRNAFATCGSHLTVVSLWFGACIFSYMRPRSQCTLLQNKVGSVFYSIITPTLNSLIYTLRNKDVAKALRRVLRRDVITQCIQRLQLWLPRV
# In short: as §1
# [9] = target: T9, OR2AG1 (Homo sapiens) (UniProt Q9H205)
# T9 sequence (whole entry): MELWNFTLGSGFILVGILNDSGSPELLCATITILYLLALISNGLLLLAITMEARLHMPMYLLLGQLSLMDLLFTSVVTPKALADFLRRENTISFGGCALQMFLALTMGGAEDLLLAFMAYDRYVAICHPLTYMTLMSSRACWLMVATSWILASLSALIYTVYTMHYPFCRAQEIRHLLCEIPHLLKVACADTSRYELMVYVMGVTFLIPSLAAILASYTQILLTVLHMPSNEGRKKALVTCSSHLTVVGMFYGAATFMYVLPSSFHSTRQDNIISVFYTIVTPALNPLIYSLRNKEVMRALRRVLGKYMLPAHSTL
# In short: as §1
# [10] = target: T10, OR2AG2 (Homo sapiens) (UniProt A6NM03)
# T10 sequence (whole entry): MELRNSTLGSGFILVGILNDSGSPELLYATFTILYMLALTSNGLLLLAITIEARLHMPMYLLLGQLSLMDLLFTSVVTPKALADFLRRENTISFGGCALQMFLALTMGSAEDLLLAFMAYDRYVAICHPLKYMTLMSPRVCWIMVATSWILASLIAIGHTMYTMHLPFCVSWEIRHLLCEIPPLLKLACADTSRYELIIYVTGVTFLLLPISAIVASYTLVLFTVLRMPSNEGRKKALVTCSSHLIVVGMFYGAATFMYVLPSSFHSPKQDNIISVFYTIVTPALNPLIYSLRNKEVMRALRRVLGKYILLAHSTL
# In short: as §1
# [11] = target: T11, OR2AJ1 (Homo sapiens) (UniProt Q8NGZ0)
# T11 sequence (whole entry): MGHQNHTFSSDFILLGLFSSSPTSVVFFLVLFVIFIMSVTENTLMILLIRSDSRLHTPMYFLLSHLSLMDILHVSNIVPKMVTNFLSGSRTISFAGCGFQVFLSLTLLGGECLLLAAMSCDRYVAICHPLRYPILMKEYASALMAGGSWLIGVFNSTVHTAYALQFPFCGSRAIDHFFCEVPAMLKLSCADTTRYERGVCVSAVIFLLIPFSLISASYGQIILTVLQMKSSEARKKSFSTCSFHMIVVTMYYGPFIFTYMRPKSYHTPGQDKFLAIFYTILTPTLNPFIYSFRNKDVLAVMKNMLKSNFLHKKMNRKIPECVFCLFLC
# In short: as §1
# [12] = target: T12, OR2AK2 (Homo sapiens) (UniProt Q8NG84)
# T12 sequence (whole entry): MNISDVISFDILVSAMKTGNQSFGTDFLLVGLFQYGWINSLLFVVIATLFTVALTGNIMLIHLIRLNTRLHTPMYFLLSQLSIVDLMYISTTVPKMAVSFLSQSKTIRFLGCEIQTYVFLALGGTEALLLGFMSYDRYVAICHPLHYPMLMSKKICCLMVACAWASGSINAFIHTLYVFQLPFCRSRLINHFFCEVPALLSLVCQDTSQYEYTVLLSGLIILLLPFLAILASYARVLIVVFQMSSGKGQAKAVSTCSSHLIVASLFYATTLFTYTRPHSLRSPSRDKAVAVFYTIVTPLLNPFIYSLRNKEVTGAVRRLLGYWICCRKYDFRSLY
# In short: as §1
# [13] = target: T13, OR2AP1 (Homo sapiens) (UniProt Q8NGE2)
# T13 sequence (whole entry): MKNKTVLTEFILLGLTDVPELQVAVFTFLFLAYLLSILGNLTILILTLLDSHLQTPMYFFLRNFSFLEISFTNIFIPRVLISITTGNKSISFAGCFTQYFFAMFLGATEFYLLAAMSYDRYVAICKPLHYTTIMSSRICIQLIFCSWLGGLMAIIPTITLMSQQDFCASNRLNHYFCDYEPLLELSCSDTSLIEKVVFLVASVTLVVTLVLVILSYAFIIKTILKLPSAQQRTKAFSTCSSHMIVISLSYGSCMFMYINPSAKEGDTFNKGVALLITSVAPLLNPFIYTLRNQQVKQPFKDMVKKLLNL
# In short: as §1
# [14] = target: T14, OR2AT4 (Homo sapiens) (UniProt A6NND4)
# T14 sequence (whole entry): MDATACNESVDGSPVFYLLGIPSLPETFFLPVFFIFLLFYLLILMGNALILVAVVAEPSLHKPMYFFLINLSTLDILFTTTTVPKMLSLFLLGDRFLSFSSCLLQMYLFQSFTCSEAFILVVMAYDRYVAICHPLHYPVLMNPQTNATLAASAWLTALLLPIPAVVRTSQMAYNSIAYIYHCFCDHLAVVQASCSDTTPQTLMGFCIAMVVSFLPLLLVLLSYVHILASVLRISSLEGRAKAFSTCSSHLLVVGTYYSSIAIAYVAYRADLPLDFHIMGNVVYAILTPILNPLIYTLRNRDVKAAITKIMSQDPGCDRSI
# In short: as §1
# [15] = target: T15, OR2B11 (Homo sapiens) (UniProt Q5JQS5)
# T15 sequence (whole entry): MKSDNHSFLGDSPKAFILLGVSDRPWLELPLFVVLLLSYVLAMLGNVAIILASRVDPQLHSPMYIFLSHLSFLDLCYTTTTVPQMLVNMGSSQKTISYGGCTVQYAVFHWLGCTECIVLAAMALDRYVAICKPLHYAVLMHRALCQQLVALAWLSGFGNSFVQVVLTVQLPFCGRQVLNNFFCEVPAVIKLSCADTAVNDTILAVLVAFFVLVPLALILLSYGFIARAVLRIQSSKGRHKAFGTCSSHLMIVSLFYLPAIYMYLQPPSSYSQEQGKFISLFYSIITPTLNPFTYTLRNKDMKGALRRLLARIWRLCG
# In short: as §1
# [16] = target: T16, OR2B2 (Homo sapiens) (UniProt Q9GZK3)
# T16 sequence (whole entry): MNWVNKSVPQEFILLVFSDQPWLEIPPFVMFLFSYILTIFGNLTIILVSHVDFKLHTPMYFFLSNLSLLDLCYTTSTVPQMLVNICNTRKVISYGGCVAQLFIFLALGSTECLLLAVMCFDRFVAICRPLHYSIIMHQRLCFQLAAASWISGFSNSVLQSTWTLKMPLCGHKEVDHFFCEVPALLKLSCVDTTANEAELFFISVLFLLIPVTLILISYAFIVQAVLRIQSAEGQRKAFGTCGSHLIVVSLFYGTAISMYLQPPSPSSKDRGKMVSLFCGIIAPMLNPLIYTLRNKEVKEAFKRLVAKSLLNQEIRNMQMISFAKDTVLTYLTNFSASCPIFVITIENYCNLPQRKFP
# In short: as §1
# [17] = test system: T17, OR2A1 T73A R74C S168C
# T17 sequence (whole entry): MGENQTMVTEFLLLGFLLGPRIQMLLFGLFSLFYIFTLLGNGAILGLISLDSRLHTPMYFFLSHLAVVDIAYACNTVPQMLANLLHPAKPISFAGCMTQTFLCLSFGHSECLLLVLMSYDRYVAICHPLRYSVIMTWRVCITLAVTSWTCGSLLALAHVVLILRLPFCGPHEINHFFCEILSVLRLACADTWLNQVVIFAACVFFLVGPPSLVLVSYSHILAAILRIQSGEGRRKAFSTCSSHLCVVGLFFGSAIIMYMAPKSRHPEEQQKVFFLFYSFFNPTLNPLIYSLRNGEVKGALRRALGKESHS
# In short: as §1
# [18] = test system: T18, OR2A2
# T18 sequence (whole entry): T3 sequence (whole entry) with F280L
# In short: as §1
# [19] = test system: T19, OR2A5 I126V A202S A255T
# T19 sequence (whole entry): T6 sequence (whole entry) with I126V, A202S, A255T
# In short: as §1
# [20] = test system: T20, OR2A7
# T20 sequence (whole entry): T5 sequence (whole entry) with R238C, V250F
# In short: as §1
smiles,measurement,setting,value
CCCCCC(S)C(C)CO (configuration not stated),odorant receptor agonist call,[1],inactive
same,odorant receptor agonist call,[2],inactive
same,odorant receptor agonist call,[3],inactive
same,odorant receptor agonist call,[4],inactive
same,odorant receptor agonist call,[5],inactive
same,odorant receptor agonist call,[6],inactive
same,odorant receptor agonist call,[7],inactive
same,odorant receptor agonist call,[8],inactive
same,odorant receptor agonist call,[9],inactive
same,odorant receptor agonist call,[10],inactive
same,odorant receptor agonist call,[11],inactive
same,odorant receptor agonist call,[12],active
same,odorant receptor agonist call,[13],inactive
same,odorant receptor agonist call,[14],inactive
same,odorant receptor agonist call,[15],inactive
same,odorant receptor agonist call,[16],active
CCCCCCCCCCCCCCCC(=O)OCC,odorant receptor agonist call,[7],inactive
Cc1cnc(C)c(C)n1,odorant receptor agonist call,[17],inactive
same,odorant receptor agonist call,[1],inactive
same,odorant receptor agonist call,[2],inactive
same,odorant receptor agonist call,[3],inactive
same,odorant receptor agonist call,[4],inactive
same,odorant receptor agonist call,[18],inactive
same,odorant receptor agonist call,[5],inactive
same,odorant receptor agonist call,[6],inactive
same,odorant receptor agonist call,[19],inactive
same,odorant receptor agonist call,[7],inactive
same,odorant receptor agonist call,[20],inactive
same,odorant receptor agonist call,[8],inactive
same,odorant receptor agonist call,[9],inactive
same,odorant receptor agonist call,[10],inactive
same,odorant receptor agonist call,[12],inactive
same,odorant receptor agonist call,[13],inactive
same,odorant receptor agonist call,[14],inactive
same,odorant receptor agonist call,[15],inactive
same,odorant receptor agonist call,[16],inactive
CCCCCCCC(=O)OC,odorant receptor agonist call,[7],inactive
